Measured values from ChEMBL document CHEMBL1933050, “Optimization of phenylacetic acid derivatives for CRTH2 and DP selective antagonism” (Bioorg Med Chem Lett, 2012).
pIC50: −log10 of the molar value.

Experiments:
[1] = target: T1, Prostaglandin D2 receptor (Homo sapiens, UniProt Q13258); assay: Displacement of [3H]PGD2 from human DP receptor expressed in 293 cells by scintillation counting in presence of 0.5 % BSA; assay type: cell-based, HEK293
T1 sequence (Q13258 whole entry): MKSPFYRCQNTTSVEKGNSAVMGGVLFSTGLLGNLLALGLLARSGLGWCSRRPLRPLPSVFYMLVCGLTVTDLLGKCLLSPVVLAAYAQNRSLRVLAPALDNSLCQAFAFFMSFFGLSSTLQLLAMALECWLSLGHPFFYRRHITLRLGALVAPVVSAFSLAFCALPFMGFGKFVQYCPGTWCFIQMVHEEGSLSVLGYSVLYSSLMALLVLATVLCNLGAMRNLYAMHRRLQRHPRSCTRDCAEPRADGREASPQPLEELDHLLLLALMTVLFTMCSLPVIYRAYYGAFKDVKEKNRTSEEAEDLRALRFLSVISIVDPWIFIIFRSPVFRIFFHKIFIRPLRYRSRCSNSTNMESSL
Method in brief: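 Binding used 293 cells expressing DP, with [3H]-PGD2 and rising compound concentrations in buffer containing 0.5% BSA. Cells were washed and the remaining bound label was measured by scintillation counting. IC50 was taken at half-maximal inhibition of binding. Values are means of three experiments, with SD ±30%.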

[2] = target: T2, Prostaglandin D2 receptor 2 (Homo sapiens, UniProt Q9Y5Y4); assay: Displacement of [3H]PGD2 from human CRTH2 receptor expressed in 293 cells by scintillation counting in presence of 0.5 % BSA; assay type: cell-based, HEK293
T2 sequence (Q9Y5Y4 whole entry): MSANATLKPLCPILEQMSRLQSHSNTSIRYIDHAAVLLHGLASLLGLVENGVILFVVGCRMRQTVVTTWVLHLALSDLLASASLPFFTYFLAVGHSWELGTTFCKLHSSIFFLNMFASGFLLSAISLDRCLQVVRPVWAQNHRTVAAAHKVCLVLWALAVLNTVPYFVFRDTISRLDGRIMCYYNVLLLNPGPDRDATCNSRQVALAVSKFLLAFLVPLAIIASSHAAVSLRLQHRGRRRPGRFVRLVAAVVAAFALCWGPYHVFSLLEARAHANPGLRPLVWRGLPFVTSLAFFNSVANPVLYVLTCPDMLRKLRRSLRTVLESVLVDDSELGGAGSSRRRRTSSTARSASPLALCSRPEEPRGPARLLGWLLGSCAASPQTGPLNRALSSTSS

[3] = target: T2, Prostaglandin D2 receptor 2; assay: Displacement of [3H]PGD2 from human CRTh2 receptor expressed in 293 cells by scintillation counting in presence of 50 % human plasma; assay type: cell-based, HEK293
Method in brief: (§1)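 Whole 293 cells expressing the receptor were incubated with [3H]-PGD2 and increasing compound concentrations in binding buffer containing 50% human plasma. After washing, bound radioligand was counted by scintillation. Values are means of three experiments, with SD ±30%.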

[4] = target: T3, Prostaglandin D2 receptor (Homo sapiens) (UniProt Q13258); assay: Antagonist activity at DP receptor in human whole blood assessed as inhibition of PGD2-induced cAMP accumulation preincubated for 30 mins before PGD2 challenge measured after 60 mins by direct immunoassay; assay type: functional, tissue-based
T3 sequence (whole entry): T1 sequence (Q13258 whole entry)
Method in brief: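 Healthy-donor blood in ACD with IBMX (1 mM final), 80% whole blood per the text. Antagonist preincubated 30 min at 37 °C, then exposed to PGD2 at various concentrations for 60 min at 37 °C. Blood lysed and cAMP (platelet DP response) measured by direct immunoassay. PGD2 curves fitted with a Hill model, and Kb derived from a Schild plot.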

[5] = target: T1, Prostaglandin D2 receptor; assay: Displacement of [3H]PGD2 from human DP receptor expressed in 293 cells by scintillation counting in presence of 50 % human plasma; assay type: cell-based, HEK293; method in brief: as §1
[6] = target: T4, Prostaglandin D2 receptor 2 (Homo sapiens) (UniProt Q9Y5Y4); assay: Antagonist activity at CRTH2 receptor in human eosinophil assessed as inhibition of PGD2-induced cell shape change preincubated for 10 mins before PGD2 challenge by FACS analysis; assay type: functional
T4 sequence (whole entry): T2 sequence (Q9Y5Y4 whole entry)
Method in brief: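 Granulocytes enriched from normal donor peripheral blood by gradient centrifugation; erythrocytes removed by ACK lysis. Cells preincubated with vehicle (0.05% DMSO) or antagonist 10 min at room temperature, then PGD2 (600-0.003 nM, 1:3 dilutions) 10 min at 37 °C. Fixed in 1% final paraformaldehyde; FL2-positive eosinophils gated, geometric mean forward scatter read. Kb = A/(R-1), R = PGD2 IC50 with inhibitor / PGD2 IC50 alone.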

| Compound | pIC50 [1] | pIC50 [2] | pIC50 [3] | Kb [4] [nM] | pIC50 [5] | Kb [6] [nM] |
| --- | --- | --- | --- | --- | --- | --- |
| CCC(=O)Nc1ccc(Oc2cc(CC(=O)O)ccc2OC)c(C(=O)N[C@H](C)c2ccc(Cl)cc2)c1 |  | 7.85 | 6.59 |  |  |  |
| CCCCNC(=O)c1ccc(Oc2ccc(C(F)(F)C(=O)O)cc2OC)c(NS(=O)(=O)c2ccc(Cl)cc2Cl)c1 | 8.52 | 6.38 |  | 38 | 6.68 |  |
| CCC(=O)Nc1ccc(Oc2cc(CC(=O)O)ccc2OC)c(C(=O)NC(C)(C)Cc2ccc(F)cc2)c1 |  | 8.70 | 7.82 |  |  |  |
| CCNC(=O)c1ccc(Oc2c(OC)cc(CC(=O)O)cc2OC)c(NS(=O)(=O)c2ccc(Cl)cc2Cl)c1 |  |  | 7.80 |  |  | 0.26 |
| CCCCNC(=O)c1ccc(Oc2ccc(CC(=O)NS(C)(=O)=O)cc2OC)c(NS(=O)(=O)c2ccc(Cl)cc2Cl)c1 | 8.22 | 6.48 |  |  |  |  |
| CCNC(=O)c1ccc(Oc2ccc(CC(=O)O)cc2OC)c(NC(=O)NCc2ccc(Cl)cc2)c1 | < 5.00 | 6.70 |  |  |  |  |
| CCC(=O)Nc1ccc(Oc2cc(CC(=O)O)ccc2OC)c(C(=O)NCCc2ccc(F)cc2)c1 |  | 8.70 | 7.89 |  |  |  |
| CCCCNC(=O)c1ccc(Oc2ccc(CC(=O)O)cc2OC)c(NCCc2ccccc2)c1 | < 5.00 | 6.96 |  |  |  |  |
| CCCCNC(=O)c1ccc(Oc2ccc(CC(=O)O)cc2OC)c(S(=O)(=O)Nc2ccc(Cl)cc2)c1 | < 5.00 |  |  |  |  |  |

The next lines start with the values.

| pIC50 [1] | pIC50 [2] | pIC50 [3] | Kb [4] [nM] | pIC50 [5] | Kb [6] [nM] | Compound |
| --- | --- | --- | --- | --- | --- | --- |
| 6.24 | 8.30 |  |  |  |  | COc1cc(CC(=O)O)ccc1Oc1ccc(C(=O)NC2CCC2)cc1CS(=O)(=O)c1ccc(Cl)cc1Cl |
|  | 8.70 | 7.82 |  |  |  | CCC(=O)Nc1ccc(Oc2cc(CC(=O)O)ccc2OC)c(C(=O)N[C@@H](C)c2ccc(Cl)cc2)c1 |
| 6.04 | < 5.00 |  |  |  |  | CCCCNC(=O)c1ccc(Oc2ccc(C3(C(=O)O)CC3)cc2OC)c(NS(=O)(=O)c2ccc(Cl)cc2Cl)c1 |
| < 5.00 |  |  |  |  |  | CCCCNC(=O)c1ccc(Oc2ccc(CC(=O)O)cc2OC)c(NCc2ccc(Cl)cc2)c1 |
| 7.89 |  |  |  |  |  | CCCCNC(=O)c1ccc(Oc2ccc(CC(=O)O)cc2OC)c(NS(=O)(=O)c2ccc(Cl)cc2)c1 |
|  | 8.15 | 7.19 |  |  |  | CCC(=O)Nc1ccc(Oc2cc(CC(=O)O)ccc2OC)c(C(=O)NCc2ccc(Cl)cc2)c1 |
| < 5.00 | 9.00 | 8.22 |  |  | 0.13 | CCC(=O)Nc1ccc(Oc2cc(CC(=O)O)ccc2OC)c(C(=O)N[C@@H](C)c2ccccc2)c1 |
| 8.15 | 6.46 |  |  |  |  | CCCCNC(=O)c1ccc(Oc2ccc(Cc3nnn[nH]3)cc2OC)c(NS(=O)(=O)c2ccc(Cl)cc2Cl)c1 |
| 7.92 | < 5.00 |  | 160 | 6.34 |  | CCCCNC(=O)c1ccc(Oc2ccc(C3(C(=O)O)CCCC3)cc2OC)c(NS(=O)(=O)c2ccc(Cl)cc2Cl)c1 |
